Data published in ChEMBL document CHEMBL1649112, “Effects of exposure of Clostridium difficile PCR ribotypes 027 and 001 to fluoroquinolones in a human gut model” (Antimicrob Agents Chemother, 2009).
Active and inactive are the calls of the source. The rule behind the calls is not given here.

Legend:
Bifidobacterium [1] = assay: Antimicrobial activity against Bifidobacterium in three-stage chemostat gut model assessed as log reduction in bacterial count at 139 mg/liter administered every 12 hrs for 7 days; assay type: functional
In short: (§1)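 Three-stage anaerobic chemostat (37°C, N2-sparged; vessels at pH 5.5, 6.2 and 6.8; 66.7 h total retention) primed with 10% (wt/vol) pooled C. difficile-negative feces from healthy elderly donors. Instillation began on day 21. Vessel 2 and 3 samples were diluted 10-fold serially to 10–7 in prereduced peptone water and plated on selective agars in triplicate; counts are log10 CFU/ml.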

[2] = Drug level in human feces; assay type: ADME, tissue-based
Clostridioides difficile [3] = assay: Antimicrobial activity against Clostridium difficile PCR ribotype 001 expressing gyrB Glu466Lys mutant grown on fluoroquinolone-containing medium after 48 hrs; assay type: functional; details: PCR ribotype 001, 48 h
Bacteroides sp. = assay: Antimicrobial activity against Bacteroides sp. in three-stage chemostat gut model assessed as log reduction in bacterial count at 63 mg/liter administered daily for 7 days; assay type: functional; in short: as §1
Clostridium = assay: Antimicrobial activity against Clostridium in three-stage chemostat gut model assessed as log reduction in bacterial count at 63 mg/liter administered daily for 7 days; assay type: functional; in short: as §1
Enterococcus = assay: Antimicrobial activity against Enterococcus in three-stage chemostat gut model assessed as log reduction in bacterial count at 63 mg/liter administered daily for 7 days; assay type: functional, organism-based; in short: as §1
Clostridioides difficile [4] = assay: Induction of cytotoxin production in Clostridium difficile PCR ribotype 001 in three-stage chemostat gut model at 63 mg/liter administered daily for 7 days measured after 3 days; assay type: functional, organism-based
In short: (§2)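 Gut model as above; on day 21 drug instillation began and a second C. difficile spore inoculum was added to vessel 1. Sample supernatants (16,000 x g) were diluted serially to 10–7 in PBS pH 7.4 and applied to Vero monolayers at 37°C in 5% CO2. Cell rounding was read at 24 and 48 h, and titers are given in relative units.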

Clostridioides difficile [5] = assay: Antimicrobial activity against Clostridium difficile PCR ribotype 027 expressing gyrB Glu466Lys mutant grown on fluoroquinolone-containing medium after 48 hrs; assay type: functional; details: PCR ribotype 027, 48 h
Lactobacillus [6] = assay: Antimicrobial activity against Lactobacillus in three-stage chemostat gut model assessed as log reduction in bacterial count at 63 mg/liter administered daily for 7 days; assay type: functional; in short: as §1
Clostridioides difficile [7] = assay: Induction of cytotoxin production in Clostridium difficile PCR ribotype 027 in three-stage chemostat gut model at 63 mg/liter administered daily for 7 days measured after 2 days; assay type: functional, organism-based; in short: as §2
Bifidobacterium [8] = assay: Antimicrobial activity against Bifidobacterium in three-stage chemostat gut model assessed as log reduction in bacterial count at 43 mg/liter administered daily for 7 days; assay type: functional; in short: as §1
Lactobacillus [9] = assay: Antimicrobial activity against Lactobacillus in three-stage chemostat gut model assessed as log reduction in bacterial count at 43 mg/liter administered daily for 7 days; assay type: functional; in short: as §1

Row | Compound | Activity (Bifidobacterium [1]) | Drug uptake [2] [mg/kg] | MIC (Clostridioides difficile [3]) [µg/mL] | FC (Bacteroides sp.) | Activity (Clostridium) | Activity (Enterococcus) | Activity (Clostridioides difficile [4]) | MIC (Clostridioides difficile [5]) [µg/mL] | Activity (Lactobacillus [6]) | Activity (Clostridioides difficile [7]) | Activity (Bifidobacterium [8]) | Activity (Lactobacillus [9])
1 | O=C(O)c1cn(C2CC2)c2cc(N3CCNCC3)c(F)cc2c1=O [CIPROFLOXACIN] | Active | 139 |  |  |  |  |  |  |  |  |  | 
2 | C[C@H]1COc2c(N3CCN(C)CC3)c(F)cc3c(=O)c(C(=O)O)cn1c23.C[C@H]1COc2c(N3CCN(C)CC3)c(F)cc3c(=O)c(C(=O)O)cn1c23.O [LEVOFLOXACIN] |  | 94 | 256 | 1 | inactive | inactive | Active | 256 | inactive | Active |  | 
3 | COc1c(N2C[C@@H]3CCCN[C@@H]3C2)c(F)cc2c(=O)c(C(=O)O)cn(C3CC3)c12 [MOXIFLOXACIN] |  | 66 |  |  |  |  |  |  |  |  | inactive | inactive
